In brackets after ≈: the same amount, converted by molar mass.
How the values were obtained:
[1] = Virus rating is measurement of degree of inhibition of virus-induced cytopathogenic effects and the degree of cytotoxicity produced by the test compound for influenza type A2; format: functional
[2] = test system: Human alphaherpesvirus 2; assay: Virus rating is measurement of degree of inhibition of virus-induced cytopathogenic effects and the degree of cytotoxicity produced by the test compound for Herpes simplex virus (HSV) -2; format: functional
How it was run: (§1)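 Virus rating as defined by Southern Research Institute: a selective antiviral score that combines the degree of inhibition of virus-induced cytopathogenic effect with the degree of cytotoxicity from the test compound, determined by a modification of a published method.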

[3] = test system: Vero; assay: Inhibition of cytopathogenic effect was determined against Herpes simplex virus (HSV) -2 in vero cell monolayer culture; format: functional; settings: Chlorocebus sabaeus
[4] = test system: Human alphaherpesvirus 2; assay: Evaluated virus rating for Herpes simplex virus (HSV) -2; format: functional; how it was run: as §1
[5] = test system: Vero; assay: Inhibition effect was determined against Herpes simplex virus (HSV) -1 in vero cell monolayer culture; format: functional, Chlorocebus sabaeus
[6] = test system: Vero; assay: Minimum inhibitory concentration of cytopathogenic-induced effect was determined against Herpes simplex virus (HSV) -2 in vero cell monolayer culture; format: functional; settings: Chlorocebus sabaeus

| Structure (SMILES) | Virus rating [1] | Virus rating [2] | MIC50 [3] [µg/mL] | Virus rating [4] | ID90 [5] [µM] | MIC50 [6] [µg/mL] |
| --- | --- | --- | --- | --- | --- | --- |
| NC(=O)c1ncn([C@@H]2O[C@H](CO)[C@@H](O)[C@H]2O)n1 [RIBAVIRIN] | 2.8 |  |  |  |  |  |
| Nc1nc2c(ncn2COCCO)c(=O)[nH]1 [ACYCLOVIR] |  | 5.1 | 4.3 (≈ 19.1 µM) |  |  |  |
| Nc1ncnc2c1ncn2[C@@H]1O[C@H](CO)[C@@H](O)[C@@H]1O [VIDARABINE] |  | 1.2 | 26.8 (≈ 100 µM) |  |  |  |
| Nc1ncnc2c1ncn2CC=C(CO)CO | 0.3 |  | 939 (≈ 3990 µM) | 0.6 |  |  |
| Nc1nc(O)c2ncn(CC=C(CO)CO)c2n1 |  | 1.5 |  |  | 25 | 65.6 (≈ 261 µM) |
